Measured values: PMC10935467 (Acta Pharmaceutica Sinica. B, 2023)
Where a SMILES comes first, the peptide text is derived from it. Where no end group is shown, it is not given here. [ ]: non-standard residue; d: D form.

Experiments:
[1] = system: MC38 tumors in C57BL/6 mice; assay: MC38 tumor model, LFOP alone or combined with radiotherapy; type: in vivo, mouse
Procedure, shortened: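 In MC38 tumor-bearing C57BL/6 mice, tumors of about 100 mm3 receive local 20 Gy irradiation. Test peptide at 5.8 mg/kg is given starting the same day, with or without irradiation; saline and RT-alone groups are included. Tumor volume (½ × length × width × height) and body weight are recorded every two days for 14 days, and tumors are weighed at the end. n = 5.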

[2] = In vivo toxicity analysis in MC38 tumor-bearing mice; parameters: species or system mouse
human LAG-3/FGL1 = biological target: T1, human LAG-3/FGL1 (Homo sapiens, UniProt P18627); assay: Blocking assay of hLAG-3/hFGL1 interaction on CHO-K1-hLAG-3 cells; type: binding; conditions: 100 μmol/L, n = 3, compared with LFP-D1
T1 sequence (P18627 23-525): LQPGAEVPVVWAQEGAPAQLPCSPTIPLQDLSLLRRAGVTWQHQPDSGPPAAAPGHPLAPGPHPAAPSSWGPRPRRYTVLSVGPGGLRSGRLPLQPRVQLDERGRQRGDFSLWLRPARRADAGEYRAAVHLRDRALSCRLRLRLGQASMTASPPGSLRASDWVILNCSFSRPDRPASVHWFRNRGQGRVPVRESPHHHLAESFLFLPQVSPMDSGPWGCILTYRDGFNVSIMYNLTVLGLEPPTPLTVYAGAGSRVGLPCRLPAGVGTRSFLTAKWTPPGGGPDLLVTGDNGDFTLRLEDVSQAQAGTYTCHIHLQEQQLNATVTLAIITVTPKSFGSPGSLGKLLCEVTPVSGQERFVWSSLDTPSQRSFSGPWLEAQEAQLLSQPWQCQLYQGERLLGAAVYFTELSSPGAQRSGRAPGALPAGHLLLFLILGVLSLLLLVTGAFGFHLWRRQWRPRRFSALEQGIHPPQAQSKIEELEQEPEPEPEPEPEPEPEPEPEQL
Procedure, shortened: (§1)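 Cells stably expressing human (CHO-K1-hLAG-3) or mouse (CHO-K1-mLAG-3) LAG-3 are pre-incubated with test peptide at graded concentrations for 30 min at 4 °C. Recombinant FGL1-Fc of the matching species is then added for 30 min at 4 °C, followed by PE anti-human IgG1 (anti-Fc). MFI is read by flow cytometry. Blocking % = (MFI no-peptide control − MFI peptide)/MFI no-peptide control × 100. Cells given only anti-Fc-PE serve as background. IC50 is taken from dose–response curves.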

hPD-1/hPD-L1 = hPD-1/hPD-L1 (Homo sapiens, UniProt Q9NZQ7); assay: Blocking assay of hPD-1/hPD-L1 interaction; type: binding; conditions: 100 μmol/L, n = 3, compared with OPBP-1(8–12)
Chain of hPD-1/hPD-L1 (Q9NZQ7 19-239 limits assumed): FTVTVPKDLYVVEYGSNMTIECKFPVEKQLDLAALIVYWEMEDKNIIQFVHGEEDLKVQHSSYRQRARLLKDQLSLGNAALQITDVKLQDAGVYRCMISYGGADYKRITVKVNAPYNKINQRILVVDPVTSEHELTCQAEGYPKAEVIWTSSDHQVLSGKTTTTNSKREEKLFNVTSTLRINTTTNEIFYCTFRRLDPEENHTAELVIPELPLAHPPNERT

[3] = system: H22 tumors in BALB/c mice; assay: H22 tumor model; type: in vivo, mouse; conditions: daily for 14 days, LFP-D1 3 mg/kg, LFOP 5.8 mg/kg, n = 5
Procedure, shortened: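 H22 cells (2 × 10^6) are injected subcutaneously into the right flank of six-week-old female BALB/c mice. Dosing is daily once tumors reach about 50 mm3: 3 mg/kg, 2.5 mg/kg, both combined, or 5.8 mg/kg of the fused peptide (equimolar to 3 mg/kg). Tumor volume (½ × length × width × height) and body weight are recorded every two days over 14 days of treatment.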

mouse LAG-3-His protein = biological target: T2, mouse LAG-3-His protein (Mus musculus, UniProt Q61790); assay: MST binding affinity to mLAG-3
T2 sequence (Q61790 24-521): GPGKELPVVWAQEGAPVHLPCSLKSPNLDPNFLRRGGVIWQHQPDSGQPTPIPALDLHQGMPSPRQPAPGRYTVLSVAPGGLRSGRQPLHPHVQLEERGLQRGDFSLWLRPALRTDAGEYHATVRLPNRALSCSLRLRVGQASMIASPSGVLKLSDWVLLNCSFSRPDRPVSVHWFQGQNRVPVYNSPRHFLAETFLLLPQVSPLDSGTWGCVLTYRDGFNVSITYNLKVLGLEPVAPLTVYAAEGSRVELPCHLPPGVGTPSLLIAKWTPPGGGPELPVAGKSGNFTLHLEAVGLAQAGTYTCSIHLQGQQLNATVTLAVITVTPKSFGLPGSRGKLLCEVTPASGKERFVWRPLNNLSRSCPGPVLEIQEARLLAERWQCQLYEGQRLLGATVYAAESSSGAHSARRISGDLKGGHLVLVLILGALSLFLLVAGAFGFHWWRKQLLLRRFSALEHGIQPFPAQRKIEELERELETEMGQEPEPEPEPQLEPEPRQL
Procedure, shortened: (§2)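 His-tagged LAG-3 (human or mouse) is labeled with RED-tris-NTA 2nd-generation dye. Test peptide is serially diluted in PBST (0.05% Tween-20) and mixed with an equal volume of labeled protein at room temperature for 5 min. Samples are loaded into capillaries for microscale thermophoresis, and KD is fitted from the dose–response curves.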

mouse LAG-3/FGL1 = biological target: T3, mouse LAG-3/FGL1 (Mus musculus, UniProt Q61790); assay: Blocking assay of mLAG-3/mFGL1 interaction on CHO-K1-mLAG-3 cells; type: binding
T3 sequence (Q61790 24-521): T2 sequence (Q61790 24-521)
Procedure, shortened: as §1

Human LAG-3-His protein = biological target: T4, Human LAG-3-His protein (Homo sapiens, UniProt P18627); assay: MST binding affinity to hLAG-3
T4 sequence (P18627 23-525): T1 sequence (P18627 23-525)
Procedure, shortened: as §2

[4] = LFP-D1 treatment vs normal saline, n = 5

Row | Compound | Tumor progression of MC38 tumors ([1]; LFOP 5.8 mg/kg alone, 14 days, n = 5) | Tumor growth of MC38 tumors ([1]; LFOP 5.8 mg/kg combined with RT (local 20 Gy), 14 days, n = 5) | Tregs after treatment ([1]; treatment with LFOP, data not shown) | Histopathology of major organs (H&E staining) ([2]; heart, liver, spleen, lung, kidney after treatment with LFOP, RT or both) | Body weight of the mice among groups at ultimate time ([2]; normal saline, RT 20 Gy, LFOP 5.8 mg/kg, LFOP + RT, 14 days, n = 5) | ALT and AST levels in serum ([2]; normal saline, RT 20 Gy, LFOP 5.8 mg/kg, LFOP + RT, n = 5) | Blocking efficacy on hLAG-3/hFGL1 interaction (human LAG-3/FGL1) | Blocking efficacy on hPD-1/hPD-L1 interaction (hPD-1/hPD-L1) | Tumor growth in H22 tumor model [3] | Kd (mouse LAG-3-His protein) [µM] | IC50 (mouse LAG-3/FGL1) [µM] | Liver index ([2]; LFP-D1 treatment vs normal saline, liver weight (mg) to body weight (g), n = 5) | ALT level in mice serum [2, 4] | AST level in mice serum [2, 4] | Kd (Human LAG-3-His protein) [µM]
1 | CSCC[C@@H](N)C(=O)N[C@@H](Cc1c[nH]cn1)C(=O)N[C@@H](CCCNC(=N)N)C(=O)N1CCC[C@H]1C(=O)N1CCC[C@H]1C(=O)N[C@@H](CO)C(=O)N[C@@H](C(=O)NCC(=O)N[C@@H](CO)C(=O)N[C@H](CCCNC(=N)N)C(=O)N[C@@H](C(=O)N[C@H](Cc1ccc(O)cc1)C(=O)N[C@H](CO)C(=O)N[C@H](Cc1ccccc1)C(=O)O)C(C)C)[C@H](C)O [LFOP] (H-[dM]HRPPS[dT]GS[dR][dV][dY][dS][dF]-OH; N-terminus and C-terminus assumed) | slowed tumor progression | effectively controlled tumor growth even partial regression | decreased | no abnormalities | no significant differences | indiscriminate | in line with its parental peptide | in line with its parental peptide | significantly inhibited the tumor growth |  |  |  |  |  | 
2 | CSCC[C@@H](N)C(=O)N[C@@H](Cc1c[nH]cn1)C(=O)N[C@@H](CCCNC(=N)N)C(=O)N1CCC[C@H]1C(=O)N1CCC[C@H]1C(=O)N[C@@H](CO)C(=O)N[C@@H](C(=O)O)[C@H](C)O [LFP-D1] (H-[dM]HRPPS[dT]-OH) |  |  |  |  |  |  |  |  |  | 10.9 ± 3.3 | 17.5 ± 2.2 | no significant difference | no significant difference | no significant difference | 15.7 ± 6.7
3 | MHRPPST [LFP-6] |  |  |  |  |  |  |  |  |  | 14.6 ± 3.3 | 47.2 ± 2.2 |  |  |  | 16.1 ± 5.5
